According to publication PMC7511286 (European Journal of Drug Metabolism and Pharmacokinetics, 2020):

Assay: MAD study: safety and tolerability
Assay type: in vivo, human
Details: for TEAE Hemoglobinuria: subjects having the event: based solely on a positive dip stick test
Summary of the method: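 Healthy males aged 18–55 took oral tablets. Treatment-emergent AEs were recorded by clinical evaluation. Vital signs (blood pressure, pulse), 12-lead and Holter ECG, physical examination, and urine and plasma laboratory tests were also assessed. AEs of special interest were hematuria and retroperitoneal colicky pain with suspected or confirmed nephrolithiasis. Subjects were hospitalized around dosing.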

COc1cccc(-c2ccc(NC(=O)C3=C(C(=O)O)CCC3)c(F)c2)c1 [IMU-838, vidofludimus calcium]
TEAE Abdominal pain upper: number of events (25 mg (initiation dose), n = 8): 1
TEAE Abdominal pain upper: subjects having the event (25 mg (initiation dose), n = 8): 1 (12.5) N (%)
TEAE Atrioventricular block first degree: number of events (25 mg (initiation dose), n = 8): 1
TEAE Atrioventricular block first degree: subjects having the event (25 mg (initiation dose), n = 8): 1 (12.5) N (%)
TEAE Diarrhea: subjects having the event (25 mg (initiation dose), n = 8): 1 (12.5) N (%)
TEAE Nasopharyngitis: subjects having the event (25 mg (initiation dose), n = 8): 1 (12.5) N (%)
TEAEs Cardiac disorders Total: number of events (25 mg (initiation dose), n = 8): 1
TEAEs Cardiac disorders Total: subjects having the event (25 mg (initiation dose), n = 8): 1 (12.5) N (%)
TEAEs Gastrointestinal disorders Total: number of events (25 mg (initiation dose), n = 8): 2
TEAEs Gastrointestinal disorders Total: subjects having the event (25 mg (initiation dose), n = 8): 1 (12.5) N (%)
TEAEs Infections and infestations Total: number of events (25 mg (initiation dose), n = 8): 1
TEAEs Infections and infestations Total: subjects having the event (25 mg (initiation dose), n = 8): 1 (12.5) N (%)
TEAEs Total: number of events (25 mg (initiation dose), n = 8): 4
TEAEs Total: subjects having the event (25 mg (initiation dose), n = 8): 3 (37.5) N (%)
number of drug-related TEAEs (30 mg once daily): 18
TEAE Abdominal pain: number of events (30 mg, n = 12): 1
TEAE Abdominal pain: subjects having the event (30 mg, n = 12): 1 (8.3) N (%)
TEAE Feces soft: number of events (30 mg, n = 12): 2
TEAE Feces soft: subjects having the event (30 mg, n = 12): 2 (16.7) N (%)
TEAE Flatulence: subjects having the event (30 mg, n = 12): 6 (50.0) N (%)
TEAE Gamma–glutamyl transferase increased: number of events (30 mg, n = 12): 2
TEAE Gamma–glutamyl transferase increased: subjects having the event (30 mg, n = 12): 1 (8.3) N (%)
TEAE Headache: subjects having the event (30 mg, n = 12): 1 (8.3) N (%)
TEAE Lipase increased: number of events (30 mg, n = 12): 1
TEAE Lipase increased: subjects having the event (30 mg, n = 12): 1 (8.3) N (%)
TEAE Musculoskeletal discomfort: number of events (30 mg, n = 12): 1
TEAE Musculoskeletal discomfort: subjects having the event (30 mg, n = 12): 1 (8.3) N (%)
TEAE Nausea: subjects having the event (30 mg, n = 12): 1 (8.3) N (%)
TEAEs Gastrointestinal disorders Total: number of events (30 mg, n = 12): 14
TEAEs Gastrointestinal disorders Total: subjects having the event (30 mg, n = 12): 7 (58.3) N (%)
TEAEs Investigations Total: number of events (30 mg, n = 12): 3
TEAEs Investigations Total: subjects having the event (30 mg, n = 12): 2 (16.7) N (%)
TEAEs Musculoskeletal and connective tissue disorders Total: number of events (30 mg, n = 12): 1
TEAEs Musculoskeletal and connective tissue disorders Total: subjects having the event (30 mg, n = 12): 1 (8.3) N (%)
TEAEs Nervous system disorders Total: number of events (30 mg, n = 12): 1
TEAEs Nervous system disorders Total: subjects having the event (30 mg, n = 12): 1 (8.3) N (%)
TEAEs Renal and urinary disorders Total: number of events (30 mg, n = 12): 1
TEAEs Renal and urinary disorders Total: subjects having the event (30 mg, n = 12): 1 (8.3) N (%)
TEAEs Total: number of events (30 mg, n = 12): 20
TEAEs Total: subjects having the event (30 mg, n = 12): 9 (75.0) N (%)
TEAE Hemoglobinuria: subjects having the event (30 mg, n = 12): 1 (8.3) N (%)
number of drug-related TEAEs (40 mg once daily): 8
TEAE Arthropod bite: number of events (40 mg, n = 12): 1
TEAE Arthropod bite: subjects having the event (40 mg, n = 12): 1 (8.3) N (%)
TEAE Blood creatinine kinase increased: number of events (40 mg, n = 12): 1
TEAE Blood creatinine kinase increased: subjects having the event (40 mg, n = 12): 1 (8.3) N (%)
TEAE Fatigue: subjects having the event (40 mg, n = 12): 3 (25.0) N (%)
TEAE Flatulence: subjects having the event (40 mg, n = 12): 1 (8.3) N (%)
TEAE Headache: subjects having the event (40 mg, n = 12): 1 (8.3) N (%)
TEAE Listless: subjects having the event (40 mg, n = 12): 1 (8.3) N (%)
TEAE Sneezing: subjects having the event (40 mg, n = 12): 1 (8.3) N (%)
TEAEs Gastrointestinal disorders Total: number of events (40 mg, n = 12): 1
TEAEs Gastrointestinal disorders Total: subjects having the event (40 mg, n = 12): 1 (8.3) N (%)
TEAEs General disorders and administration site conditions Total: number of events (40 mg, n = 12): 3
TEAEs General disorders and administration site conditions Total: subjects having the event (40 mg, n = 12): 3 (25.0) N (%)
TEAEs Injury, poisoning and procedural complications total: number of events (40 mg, n = 12): 1
TEAEs Investigations Total: number of events (40 mg, n = 12): 1
TEAEs Investigations Total: subjects having the event (40 mg, n = 12): 1 (8.3) N (%)
TEAEs Nervous system disorders Total: number of events (40 mg, n = 12): 2
TEAEs Nervous system disorders Total: subjects having the event (40 mg, n = 12): 1 (8.3) N (%)
TEAEs Psychiatric disorders Total: number of events (40 mg, n = 12): 1
TEAEs Psychiatric disorders Total: subjects having the event (40 mg, n = 12): 1 (8.3) N (%)
TEAEs Renal and urinary disorders Total: number of events (40 mg, n = 12): 2
TEAEs Renal and urinary disorders Total: subjects having the event (40 mg, n = 12): 2 (16.7) N (%)
TEAEs Respiratory, thoracic and mediastinal disorders Total: number of events (40 mg, n = 12): 1
TEAEs Total: number of events (40 mg, n = 12): 12
TEAEs Total: subjects having the event (40 mg, n = 12): 6 (50.0) N (%)
TEAE Hemoglobinuria: subjects having the event (40 mg, n = 12): 2 (16.7) N (%)
number of drug-related TEAEs (50 mg once daily): 16
TEAE Abdominal pain upper: number of events (50 mg, n = 16): 2
TEAE Abdominal pain upper: subjects having the event (50 mg, n = 16): 1 (6.3) N (%)
